Data: ChEMBL document CHEMBL5724801, “EUbOPEN Chemogenomics Library - Multiplex” (2024)
Several values for one entry are separate records, joined by “and”; a condition that tells them apart may be missing. Identical values can stand only once.

Test system: U2OS
Assay: Multiplex assay against U2OS
Type: toxicity, cell-based
Conditions: human
In short: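 Cells stained live at seeding with Hoechst33342, BioTracker Green Microtubule Cytoskeleton Dye, MitoTracker Red and Annexin V Alexa Fluor 680 were imaged on a CQ1 microscope at 37°C and 5% CO2 after compound addition. Their classification by CellPathfinder machine-learning gating ran from Hoechst high-intensity objects versus normal cells, to healthy, pyknosed or fragmented nuclei among normal cells, to mitotic or apoptotic among pyknosed cells. Tubulin, mitochondrial-mass and membrane-permeability phenotypes are per cents of healthy-nucleus cells.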

[1] = 12 h, 1 µM, compound concentration 1 uM
[2] = 12 h, 10 µM, compound concentration 10 uM
[3] = 24 h, 1 µM, compound concentration 1 uM
[4] = 24 h, 10 µM, compound concentration 10 uM
[5] = 48 h, 1 µM, compound concentration 1 uM
[6] = 48 h, 10 µM, compound concentration 10 uM

COCCn1c(C)c(C)s/c1=N\C(=O)C1C(C)(C)C1(C)C
Population Apoptotic (%) [1]: 88% and 71% | Population Fragmented Nuclei (%) [1]: 24% and 20% | Population Healthy Nuclei (%) [1]: 69% and 74% | Population Hoechst High Intensity Objects (%) [1]: 0% | Population Membrane Permeable-Phenotype (%) [1]: 8% and 11% | Population Mitochondria Different-Phenotype (%) [1]: 1% and 3% | Population Mitotic Cells (%) [1]: 11% and 28% | Population Normal (%) [1]: 99% and 100% | Population Pyknosed Nuclei (%) [1]: 6% and 5% | Population Tubulin-Different-Phenotype (%) [1]: 3% and 5% | Total Cell Count [1]: 271 and 135 | Population Apoptotic (%) [2]: 73% and 80% | Population Fragmented Nuclei (%) [2]: 33% and 20% | Population Healthy Nuclei (%) [2]: 52% and 68% | Population Hoechst High Intensity Objects (%) [2]: 2% and 0% | Population Membrane Permeable-Phenotype (%) [2]: 10% and 9% | Population Mitochondria Different-Phenotype (%) [2]: 4% and 3% | Population Mitotic Cells (%) [2]: 26% and 20% | Population Normal (%) [2]: 97% and 100% | Population Pyknosed Nuclei (%) [2]: 13% and 11% | Population Tubulin-Different-Phenotype (%) [2]: 5% and 4% | Total Cell Count [2]: 220 and 135 | Population Apoptotic (%) [3]: 89% and 83% | Population Fragmented Nuclei (%) [3]: 18% | Population Healthy Nuclei (%) [3]: 75% and 77% | Population Hoechst High Intensity Objects (%) [3]: 0% | Population Membrane Permeable-Phenotype (%) [3]: 5% and 9% | Population Mitochondria Different-Phenotype (%) [3]: 3% | Population Mitotic Cells (%) [3]: 10% and 16% | Population Normal (%) [3]: 99% | Population Pyknosed Nuclei (%) [3]: 6% and 3% | Population Tubulin-Different-Phenotype (%) [3]: 2% and 4% | Total Cell Count [3]: 314 and 157 | Population Apoptotic (%) [4]: 80% and 88% | Population Fragmented Nuclei (%) [4]: 28% and 21% | Population Healthy Nuclei (%) [4]: 58% and 66% | Population Hoechst High Intensity Objects (%) [4]: 1% | Population Membrane Permeable-Phenotype (%) [4]: 8% and 10% | Population Mitochondria Different-Phenotype (%) [4]: 8% and 1% | Population Mitotic Cells (%) [4]: 19% and 11% | Population Normal (%) [4]: 98% | Population Pyknosed Nuclei (%) [4]: 12% | Population Tubulin-Different-Phenotype (%) [4]: 2% and 9% | Total Cell Count [4]: 257 and 141 | Population Apoptotic (%) [5]: 94% and 100% | Population Fragmented Nuclei (%) [5]: 12% and 15% | Population Healthy Nuclei (%) [5]: 79% | Population Hoechst High Intensity Objects (%) [5]: 1% | Population Membrane Permeable-Phenotype (%) [5]: 5% and 9% | Population Mitochondria Different-Phenotype (%) [5]: 2% and 1% | Population Mitotic Cells (%) [5]: 5% and 0% | Population Normal (%) [5]: 98% | Population Pyknosed Nuclei (%) [5]: 8% and 4% | Population Tubulin-Different-Phenotype (%) [5]: 4% and 5% | Total Cell Count [5]: 459 and 218 | Population Apoptotic (%) [6]: 81% and 96% | Population Fragmented Nuclei (%) [6]: 22% and 15% | Population Healthy Nuclei (%) [6]: 62% and 71% | Population Hoechst High Intensity Objects (%) [6]: 2% and 1% | Population Membrane Permeable-Phenotype (%) [6]: 11% and 4% | Population Mitochondria Different-Phenotype (%) [6]: 4% | Population Normal (%) [6]: 97% and 98% | Population Pyknosed Nuclei (%) [6]: 14% and 12% | Population Tubulin-Different-Phenotype (%) [6]: 5% and 2% | Total Cell Count [6]: 305 and 206

Cc1noc(-c2ccc(-c3ccc(CC(=O)O)cc3)cc2)c1NC(=O)O[C@H](C)c1ccccc1Cl
Population Apoptotic (%) [1]: 95% and 85% | Population Fragmented Nuclei (%) [1]: 21% and 19% | Population Healthy Nuclei (%) [1]: 69% and 74% | Population Hoechst High Intensity Objects (%) [1]: 4% and 0% | Population Membrane Permeable-Phenotype (%) [1]: 7% and 2% | Population Mitochondria Different-Phenotype (%) [1]: 5% and 2% | Population Mitotic Cells (%) [1]: 5% and 14% | Population Normal (%) [1]: 95% and 99% | Population Pyknosed Nuclei (%) [1]: 9% and 7% | Population Tubulin-Different-Phenotype (%) [1]: 4% | Total Cell Count [1]: 231 and 101 | Population Apoptotic (%) [2]: 78% and 71% | Population Fragmented Nuclei (%) [2]: 29% and 11% | Population Healthy Nuclei (%) [2]: 61% and 83% | Population Hoechst High Intensity Objects (%) [2]: 2% | Population Membrane Permeable-Phenotype (%) [2]: 11% and 6% | Population Mitochondria Different-Phenotype (%) [2]: 4% and 2% | Population Mitotic Cells (%) [2]: 21% and 28% | Population Normal (%) [2]: 97% | Population Pyknosed Nuclei (%) [2]: 9% and 5% | Population Tubulin-Different-Phenotype (%) [2]: 6% | Total Cell Count [2]: 242 and 138 | Population Apoptotic (%) [3]: 96% and 77% | Population Fragmented Nuclei (%) [3]: 19% and 15% | Population Healthy Nuclei (%) [3]: 70% and 77% | Population Hoechst High Intensity Objects (%) [3]: 2% and 0% | Population Membrane Permeable-Phenotype (%) [3]: 5% and 4% | Population Mitochondria Different-Phenotype (%) [3]: 4% and 3% | Population Normal (%) [3]: 97% and 99% | Population Pyknosed Nuclei (%) [3]: 9% and 7% | Population Tubulin-Different-Phenotype (%) [3]: 3% and 6% | Total Cell Count [3]: 277 and 125 | Population Apoptotic (%) [4]: 92% and 90% | Population Fragmented Nuclei (%) [4]: 24% and 12% | Population Healthy Nuclei (%) [4]: 65% and 80% | Population Hoechst High Intensity Objects (%) [4]: 1% and 2% | Population Membrane Permeable-Phenotype (%) [4]: 11% and 7% | Population Mitochondria Different-Phenotype (%) [4]: 2% | Population Mitotic Cells (%) [4]: 7% and 9% | Population Normal (%) [4]: 98% and 97% | Population Pyknosed Nuclei (%) [4]: 10% and 7% | Population Tubulin-Different-Phenotype (%) [4]: 5% and 4% | Total Cell Count [4]: 260 and 154 | Population Apoptotic (%) [5]: 97% and 86% | Population Fragmented Nuclei (%) [5]: 15% and 18% | Population Healthy Nuclei (%) [5]: 75% and 72% | Population Hoechst High Intensity Objects (%) [5]: 1% and 0% | Population Membrane Permeable-Phenotype (%) [5]: 6% | Population Mitochondria Different-Phenotype (%) [5]: 3% and 4% | Population Normal (%) [5]: 98% and 100% | Population Pyknosed Nuclei (%) [5]: 9% and 8% | Population Tubulin-Different-Phenotype (%) [5]: 3% and 4% | Total Cell Count [5]: 408 and 170 | Population Apoptotic (%) [6]: 92% and 85% | Population Fragmented Nuclei (%) [6]: 19% and 9% | Population Healthy Nuclei (%) [6]: 72% and 78% | Population Hoechst High Intensity Objects (%) [6]: 3% and 4% | Population Membrane Permeable-Phenotype (%) [6]: 7% and 6% | Population Mitochondria Different-Phenotype (%) [6]: 3% and 2% | Population Mitotic Cells (%) [6]: 7% and 14% | Population Normal (%) [6]: 96% and 95% | Population Pyknosed Nuclei (%) [6]: 8% and 11% | Population Tubulin-Different-Phenotype (%) [6]: 5% and 4% | Total Cell Count [6]: 344 and 241
